Test results: ChEMBL document CHEMBL1140938, “Structural requirements for a lipoamino acid in modulating the anticonvulsant activities of systemically active galanin analogues” (J Med Chem, 2009)

Key:
Galanin receptor type 1 = target: T1, Galanin receptor type 1 (Homo sapiens, UniProt P47211); assay: Displacement of europium labeled galanin from human recombinant GalR1 receptor by time-resolved fluorescence binding assay
T1 sequence (P47211 whole entry): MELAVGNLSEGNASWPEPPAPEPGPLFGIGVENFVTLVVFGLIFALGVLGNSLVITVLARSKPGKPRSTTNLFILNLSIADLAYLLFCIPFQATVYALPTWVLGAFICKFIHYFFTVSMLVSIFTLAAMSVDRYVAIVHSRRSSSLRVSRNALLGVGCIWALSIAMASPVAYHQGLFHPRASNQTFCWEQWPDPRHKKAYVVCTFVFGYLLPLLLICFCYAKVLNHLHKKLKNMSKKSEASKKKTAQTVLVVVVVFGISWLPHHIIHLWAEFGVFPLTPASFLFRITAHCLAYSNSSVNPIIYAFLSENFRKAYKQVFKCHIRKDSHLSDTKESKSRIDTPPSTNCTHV
Procedure, shortened: (§1)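 Competition binding on membranes from recombinant human GalR1 or GalR2 versus 2 nM europium-labeled galanin; 90 min incubation at room temperature, four washes (50 mM Tris-HCl pH 7.5, 5 mM MgCl2), enhancement solution 30 min at room temperature, time-resolved fluorescence read.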

Galanin receptor type 2 = target: T2, Galanin receptor type 2 (Homo sapiens, UniProt O43603); assay: Displacement of europium labeled galanin from human recombinant GalR2 receptor by time-resolved fluorescence binding assay
T2 sequence (O43603 whole entry): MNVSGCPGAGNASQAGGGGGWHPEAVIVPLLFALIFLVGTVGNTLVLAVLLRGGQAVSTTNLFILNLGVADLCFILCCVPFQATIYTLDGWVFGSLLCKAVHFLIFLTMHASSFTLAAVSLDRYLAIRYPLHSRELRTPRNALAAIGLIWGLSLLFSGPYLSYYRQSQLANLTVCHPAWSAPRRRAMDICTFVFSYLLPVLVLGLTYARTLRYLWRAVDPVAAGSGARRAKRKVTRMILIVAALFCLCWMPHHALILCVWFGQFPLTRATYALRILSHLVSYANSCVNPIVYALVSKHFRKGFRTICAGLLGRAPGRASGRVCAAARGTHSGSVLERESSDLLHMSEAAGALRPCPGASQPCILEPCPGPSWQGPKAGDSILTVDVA
Procedure, shortened: as §1, with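 “read. Ki from nonlinear sigmoidal variable-slope fit, one-site reversible model, tracer Kd held at 4.3 nM.” for “read.”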

[1] = Lipophilicity, log D by HPLC method; format: physicochemical
Procedure, shortened: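 HPLC retention times were measured on a linear gradient of 20% to 100% buffer B (0.1% TFA in 90% aqueous acetonitrile; A was 0.1% TFA in water) over 40 min. Five analogs were calibrated by shake flask: 400 µg peptide in 1 mL PBS shaken with an equal volume of water-saturated octanol for 24 h, aqueous phase quantified by HPLC. LogD was calculated from the linear correlation with retention time.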

CCCCCCCCCCCCCCCCCC(=O)NCCCC[C@H](NC(=O)[C@H](CCCCN)NC(=O)[C@H](CCCCN)NC(=O)[C@@H]1CCCN1C(=O)CNC(=O)[C@H](CC(C)C)NC(=O)[C@H](CC(C)C)NC(=O)[C@H](Cc1ccc(O)cc1)NC(=O)CNC(=O)[C@H](C)NC(=O)[C@H](CO)NC(=O)[C@H](CC(N)=O)NC(=O)[C@H](CC(C)C)NC(=O)[C@@H](NC(=O)[C@H](Cc1c[nH]c2ccccc12)NC(=O)CNC)[C@@H](C)O)C(=O)N[C@@H](CCCCN)C(N)=O showed a Ki (Galanin receptor type 1) of 4 nM and a Ki (Galanin receptor type 2) of 15 nM.

For CCCCCCCCCC(=O)NCCCC[C@H](NC(=O)[C@H](CCCCN)NC(=O)[C@H](CCCCN)NC(=O)[C@@H]1CCCN1C(=O)CNC(=O)[C@H](CC(C)C)NC(=O)[C@H](CC(C)C)NC(=O)[C@H](Cc1ccc(O)cc1)NC(=O)CNC(=O)[C@H](C)NC(=O)[C@H](CO)NC(=O)[C@H](CC(N)=O)NC(=O)[C@H](CC(C)C)NC(=O)[C@@H](NC(=O)[C@H](Cc1c[nH]c2ccccc12)NC(=O)CNC)[C@@H](C)O)C(=O)N[C@@H](CCCCN)C(N)=O, the Ki (Galanin receptor type 1) was 1.3 nM and the Ki (Galanin receptor type 2) was 14.4 nM.

For CCCCCCCC(=O)NCCCC[C@H](NC(=O)[C@H](CCCCN)NC(=O)[C@H](CCCCN)NC(=O)[C@@H]1CCCN1C(=O)CNC(=O)[C@H](CC(C)C)NC(=O)[C@H](CC(C)C)NC(=O)[C@H](Cc1ccc(O)cc1)NC(=O)CNC(=O)[C@H](C)NC(=O)[C@H](CO)NC(=O)[C@H](CC(N)=O)NC(=O)[C@H](CC(C)C)NC(=O)[C@@H](NC(=O)[C@H](Cc1c[nH]c2ccccc12)OC(=O)CNC)[C@@H](C)O)C(=O)N[C@@H](CCCCN)C(N)=O, the logD [1] was 0.78.

For CCCCCCCCCCCCCC(=O)NCCCC[C@H](NC(=O)[C@H](CCCCN)NC(=O)[C@H](CCCCN)NC(=O)[C@@H]1CCCN1C(=O)CNC(=O)[C@H](CC(C)C)NC(=O)[C@H](CC(C)C)NC(=O)[C@H](Cc1ccc(O)cc1)NC(=O)CNC(=O)[C@H](C)NC(=O)[C@H](CO)NC(=O)[C@H](CC(N)=O)NC(=O)[C@H](CC(C)C)NC(=O)[C@@H](NC(=O)[C@H](Cc1c[nH]c2ccccc12)NC(=O)CNC)[C@@H](C)O)C(=O)N[C@@H](CCCCN)C(N)=O, the Ki (Galanin receptor type 1) was 2.6 nM and the Ki (Galanin receptor type 2) was 18.2 nM.

CCCCCCCCCCCC(=O)NCCCC[C@H](NC(=O)[C@H](CCCCN)NC(=O)[C@H](CCCCN)NC(=O)[C@@H]1CCCN1C(=O)CNC(=O)[C@H](CC(C)C)NC(=O)[C@H](CC(C)C)NC(=O)[C@H](Cc1ccc(O)cc1)NC(=O)CNC(=O)[C@H](C)NC(=O)[C@H](CO)NC(=O)[C@H](CC(N)=O)NC(=O)[C@H](CC(C)C)NC(=O)[C@@H](NC(=O)[C@H](Cc1c[nH]c2ccccc12)NC(=O)CNC)[C@@H](C)O)C(=O)N[C@@H](CCCCN)C(N)=O gave a Ki (Galanin receptor type 1) of 1.4 nM and a Ki (Galanin receptor type 2) of 16.1 nM.

For CCCCCCCC(=O)NCCCC[C@H](NC(=O)[C@H](CCCCN)NC(=O)[C@H](CCCCN)NC(=O)[C@@H]1CCCN1C(=O)CNC(=O)[C@H](CC(C)C)NC(=O)[C@H](CC(C)C)NC(=O)[C@H](Cc1ccc(O)cc1)NC(=O)CNC(=O)[C@H](C)NC(=O)[C@H](CO)NC(=O)[C@H](CC(N)=O)NC(=O)[C@H](CC(C)C)NC(=O)[C@@H](NC(=O)[C@H](Cc1c[nH]c2ccccc12)NC(=O)CNC)[C@@H](C)O)C(=O)N[C@@H](CCCCN)C(N)=O, the Ki (Galanin receptor type 1) was 0.7 nM and the Ki (Galanin receptor type 2) was 14.9 nM.

Work on CCCCCCCCCCCCCCCCCC(=O)NCCCC[C@H](NC(=O)[C@H](CCCCN)NC(=O)[C@H](CCCCN)NC(=O)[C@@H]1CCCN1C(=O)CNC(=O)[C@H](CC(C)C)NC(=O)[C@H](CC(C)C)NC(=O)[C@H](Cc1ccc(O)cc1)NC(=O)CNC(=O)[C@H](C)NC(=O)[C@H](CO)NC(=O)[C@H](CC(N)=O)NC(=O)[C@H](CC(C)C)NC(=O)[C@@H](NC(=O)[C@H](Cc1c[nH]c2ccccc12)OC(=O)CNC)[C@@H](C)O)C(=O)N[C@@H](CCCCN)C(N)=O yielded a logD [1] of 1.35.

CNCC(=O)N[C@@H](Cc1c[nH]c2ccccc12)C(=O)N[C@H](C(=O)N[C@@H](CC(C)C)C(=O)N[C@@H](CC(N)=O)C(=O)N[C@@H](CO)C(=O)N[C@@H](C)C(=O)NCC(=O)N[C@@H](Cc1ccc(O)cc1)C(=O)N[C@@H](CC(C)C)C(=O)N[C@@H](CC(C)C)C(=O)NCC(=O)N1CCC[C@H]1C(=O)N[C@@H](CCCCN)C(=O)N[C@@H](CCCCN)C(=O)N[C@@H](CCCCNC(=O)COCCOCCOCCOCCOC)C(=O)N[C@@H](CCCCN)C(N)=O)[C@@H](C)O showed a Ki (Galanin receptor type 1) of 0.5 nM and a Ki (Galanin receptor type 2) of 20.5 nM.
